V-ATPase pHluor – regulators of yeast V-ATPase proton transport; S. cerevisiae, pHLuorin cytosolic pH fluorescence; AID 504577; actives 0.37% (n = 350,000); response, % at 10 µM; in the data active = response mostly above about 7.3%, no sharp cut-off; inactive = mostly below about 5.4%; note: actives read high
Granule exo inh – blocks lytic granule exocytosis; TALL-104 LAMP-1 surface exposure, flow cytometry; cells stimulated with thapsigargin and PMA; inhibition, % at 10 µM; actives 0.66% (n = 360,000);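 active = inhibition above about 55%, limit read from the data; inconclusive = no clear call, values can overlap the other calls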
Beta2AR agonist – activates human beta-2 adrenergic receptor causing internalization; actives 0.43% (n = 340,000); AID 504454; response, % (no concentration beside the values); Am2.2-beta2AR cells, FAP receptor internalization, flow cytometry;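 active = response above a set limit, near 3 SD of response in nonfluorescent compounds, cut at about 42% in these data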
Target sequence (P07550 whole entry, looked up): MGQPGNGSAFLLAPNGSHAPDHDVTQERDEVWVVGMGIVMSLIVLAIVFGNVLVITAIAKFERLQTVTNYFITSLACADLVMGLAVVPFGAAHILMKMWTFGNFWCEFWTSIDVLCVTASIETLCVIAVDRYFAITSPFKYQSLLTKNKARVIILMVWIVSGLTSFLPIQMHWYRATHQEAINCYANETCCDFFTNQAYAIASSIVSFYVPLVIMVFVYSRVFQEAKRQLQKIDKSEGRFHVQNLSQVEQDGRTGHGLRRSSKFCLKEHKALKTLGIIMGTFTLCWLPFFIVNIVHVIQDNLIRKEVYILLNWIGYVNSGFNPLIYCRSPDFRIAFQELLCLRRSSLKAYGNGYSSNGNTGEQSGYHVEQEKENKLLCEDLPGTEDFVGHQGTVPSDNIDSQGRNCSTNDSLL
T cell modulator – T cell immune modulators affecting CD8 T cell-vesicle binding; 2C CD8+ T cell-vesicle binding, flow cytometry; stronger effect = lower value; response (vesicle binding), % at 7 µM; actives 0.068% (n = 330,000); AID 2052;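 active = response, share of CD8 T cells binding vesicles, and their 90th percentile fluorescence all below set limits, cut at about 80% in these data, passing the limit was not always enough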;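 note: values below 100% mean blocked vesicle binding to the CD8+ T cells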
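Read-out – percent CD8+ FL2 mean versus row control · System – murine 2C transgenic CD8+ T lymphocytes · Times – 1.5 h cell–vesicle binding at 37 °C, then 20 min icy labelling · Control set – naked vesicles low, QL9 vesicles with vehicle high · Detection – cytometric PE anti-B7-1 and Alexa647 anti-CD8 signals after 1% paraformaldehyde fixation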
MPTP inh – inhibitors of mitochondrial permeability transition pore. actives 1.4% (n = 360,000). isolated mouse mitochondria, Ca2+ swelling absorbance, 30 min. inhibition, % at 10 µM;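 active = inhibition of 50% or more, scaled per plate between neutral and stimulator controls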
rCAG RNA binder – r(CAG) repeat RNA binding. inhibition, % at 3 µM. TO-PRO-1 dye displacement fluorescence. actives 1.3% (n = 370,000);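 active = inhibition above the plate cutoff, the mean of all test compounds on that plate plus 3 SD, cut at about 35% in these data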;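 note: higher means more dye released from RNA so lower well fluorescence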
Hits are given with their value; - = inactive; ? = inconclusive; . = no result shown; ! = a repeat was not active. Only some compounds are listed: those with a hit (about 3.8% of all), similar ones and a draw of the others.

SMILES	V-ATPase pHluor	Granule exo inh	Beta2AR agonist	T cell modulator	MPTP inh	rCAG RNA binder
O=C1ON=C(c2ccccc2)/C1=C/c1ccc(O)cc1	-	-	47	-	-	-
CCCNCc1cc(Br)ccc1OCC(=O)NCCc1ccccc1	-	-	-	-	-	-
CCOC(=O)[C@@]12CCCC3=C1N(CCC3)C(=O)[C@H]2CC(=O)N1CCCC1	.	.	.	.	.	-
O=C(O)C1Nc2c(O)cc(Cl)c([N+](=O)[O-])c2C2C=CCC12 (stereo not drawn)	-	-	-	-	-	100.6
COc1ccc(/C=N/NC(=S)NCCc2ccccc2)cc1	-	64	-	-	-	-
Cc1ccc(-c2ccc(CCC(=O)O)n2-c2ccc(O)cc2)cc1	-	-	-	-	-	-
COc1cccc(C(=O)NCCn2ccc3ccccc32)c1	-	-	-	-	-	-
CCN(c1ccccc1)S(=O)(=O)c1ccc(NC(=O)c2nc(S(C)(=O)=O)ncc2Cl)cc1	-	-	104	-	-	.
COc1ccc(C2C(C#N)=C(N)Oc3cc(N)ccc32)cc1 (stereo not drawn)	-	-	-	-	-	-
O=C1C2C3C=CC(C3)C2C(=O)N1/N=C/c1cn(Cc2ccc(F)cc2)c2ccccc12 (stereo not drawn)	-	-	-	-	-	-
Cc1ccc(/C=C2/C(=O)ON=C2c2ccccc2)o1	-	-	-	-	-	39
COc1ccc2c(c1)CC/C(=C\Nc1ccc3c(c1)OCO3)C2=O	-	101.0	-	-	-	-
Cc1ccc(C2CC2C(=O)NNC(=S)Nc2cccc(C)c2)cc1 (stereo not drawn)	-	-	-	-	-	-
Nc1nc(SCc2ccc(F)cc2)ns1	24.4	-	-	-	-	-
O=C1C2C3C=CC(C3)C2C(=O)N1/N=C/c1cn(Cc2ccccc2)c2ccccc12 (stereo not drawn)	13.5	-	-	-	-	-
Cc1nc2c(C(=O)NCc3ccc(F)cc3)c[nH]n2c(=O)c1Cl	-	-	-	-	-	45.5
Cc1ccc(S(=O)(=O)N2CCCCC2)cc1NC(=O)c1cc2ccccc2o1	26.9	-	-	-	-	-
Cc1ccc(S(=O)(=O)NN=C2CCC(C(C)(C)C)CC2)cc1[N+](=O)[O-] (stereo not drawn)	-	-	-	-	-	.
COc1ccc(C(=O)N2CCN(c3ccc(NC(=O)Cc4ccccc4)cc3)CC2)cc1	-	-	-	0.0	-	-
Nc1nnc(SCCOc2ccc(Br)cc2)s1	-	-	-	0.0	-	-
CCCCCCCCN1C(=O)[C@@H](CC(=O)N2CCCC2)C[C@@]2(C(=O)OC)C1=C[C@H](C(C)(C)C)O[C@@H]2C	.	.	.	.	.	-
Cc1ccc(-n2nnnc2SCC(=O)c2c(N)n(C3CC3)c(=O)[nH]c2=O)cc1	748	-	-	-	-	-
CC(=O)N1N=C2/C(=C/c3ccccc3)CCCC2C1c1ccccc1 (stereo not drawn)	-	-	-	71.1	-	-
Cc1nn(-c2ccccc2)c2sc(C(=O)NCC3CCCO3)cc12 (stereo not drawn)	.	.	.	.	.	-
NC(=S)N=Nc1c(O)n(CCCl)c2ccc(Br)cc12	-	78.0	-	-	-	-
SMILES	V-ATPase pHluor	Granule exo inh	Beta2AR agonist	T cell modulator	MPTP inh	rCAG RNA binder
COc1ccccc1OC(=O)c1cc2ccccc2oc1=O	-	-	-	-	-	-
CCCC(=O)OC[C@H]1CN(C2CCCC2)S(=O)(=O)c2c(Oc3ccc(F)cc3OC)cccc2O1	.	.	.	.	.	-
COC(=O)C(CC(=O)c1ccc(C)cc1)n1nc(C)cc1C (stereo not drawn)	-	56.6	-	-	-	-
Cc1oc2c(c1C(=O)c1ccc(Cl)cc1)C(=O)C(=O)c1ccccc1-2	-	104.0	63.4	.	-	-
O=C1C=CC(O)(c2cc(=O)c3c(O)cc(O)cc3o2)C=C1	-	-	45	-	-	-
CCC1CN(S(=O)(=O)c2cc(-c3cc(C)no3)ccc2OC)c2cc(C)ccc2O1 (stereo not drawn)	-	69.7	-	-	-	-
CN(CCO)c1cccc2c1S(=O)(=O)N(Cc1cn(Cc3ccccc3C(F)(F)F)nn1)Cc1ccccc1O2	.	.	.	.	.	-
CC(C)CC(=O)/C(=C\c1ccc(Cl)cc1Cl)n1cncn1	-	-	46.5	.	-	.
COc1ccc(-n2cccc2/C=C2\C(=N)N3N=C(c4ccco4)SC3=NC2=O)cc1	-	-	-	-	-	51
O=C([C@@H]1C[C@H]1c1ccccc1)N1CC[C@H]2[C@H](CCCN2Cc2ccc(F)cc2)C1	.	.	.	.	.	-
O=C(COc1ccc(Cl)cc1[N+](=O)[O-])N1CCCCCC1	-	-	-	30.8	-	-
Cc1cc2ccccn2c1C(=O)c1ccc([N+](=O)[O-])o1	11.3	-	-	-	-	-
CCN1CCCC1CNC(=O)c1ccc2c(c1)NC(=O)/C(=C\c1ccc(C)cc1)S2 (stereo not drawn)	-	60.7	-	-	-	-
C[C@@H]1CN(S(=O)(=O)C(C)(C)C)[C@H](CCO)/C1=C\CCO	.	.	.	.	.	-
COc1ccc(C(=O)c2ccc(Cl)c([N+](=O)[O-])c2)cc1	-	-	47.8	-	-	-
COc1ccc(C(=O)NCCCN2CCOCC2)cc1	-	-	-	-	-	-
CC(C)OC(=O)CN1C(=O)S/C(=C/c2ccc(N3CCCCC3)o2)C1=O	-	63	-	-	-	-
c1cc(SC2CCCCC2)cc(-c2nc3cnccn3c2NC2CCCCC2)c1	-	-	50	-	-	-
COC(=O)[C@]12C[C@H](CC(=O)NCC34CC5CC(CC(C5)C3)C4)C(=O)N(Cc3ccc4c(c3)OCO4)C1=C[C@H](C(C)(C)C)O[C@@H]2C	.	.	.	.	.	-
CC(C)(C)c1ccc(-c2nnc(SCC(=O)c3ccc4ccccc4c3)n2-c2ccc(Cl)cc2)cc1	.	.	.	.	.	-
Cc1ccc(S(=O)(=O)c2ccc(C)cc2)cc1	-	-	-	-	-	-
Cc1c(OC(C(=O)O)c2ccccc2)ccc2c3c(c(=O)oc12)CCC3 (stereo not drawn)	-	-	-	.	-	-
Cc1ccc(S(=O)(=O)SC/C=C/CSS(=O)(=O)c2ccc(C)cc2)cc1	-	77.6	-	.	-	-
CCN(CC)C(=O)CC[C@H]1CC[C@]2(CCCN(Cc3ccc(OC)cc3)C2)O1	.	.	.	.	.	-
CN1CCN(Cc2nc3ccccc3c(=O)n2Cc2nc(-c3ccc4ccccc4c3)cs2)CC1	-	64.8!	-	-	-	-
O=C(NCc1ccco1)C1CCCN(S(=O)(=O)c2cccs2)C1 (stereo not drawn)	.	.	.	.	.	-
O=C(C[C@H]1C/C=C\C[C@H](NC(=O)OCC2c3ccccc3-c3ccccc32)C(=O)OC[C@H]2CCCN2C1=O)NCCO	-	59.0	-	-	-	-
COC(=O)CSc1nnc(-c2n[nH]c3c2CCC3)n1N	.	.	.	.	.	-
CCN(CC)CC(C)(C)C(=O)/C=C/c1ccc(/C=C/C(=O)C(C)(C)CN(CC)CC)cc1	-	-	46	.	-	-
COc1ccccc1NS(=O)(=O)c1ccc(C)c(C(N)=O)c1	-	-	-	-	-	-

Bioassay records: PubChem BioAssay, several laboratories
